Consider 16 compounds from ChEMBL document CHEMBL4680167, “Synthesis and SARs of dopamine derivatives as potential inhibitors of influenza virus PA endonuclease” (Eur J Med Chem, 2020).

Series [1] can be described thus: Selectivity index, ratio of CC50 for dog MDCK cells to EC50 for Influenza A virus (A/WSN/1933(H1N1)) infected in dog MDCK cells. It is filed as toxicity, cell-based. The note with it: read-out: Ratio CC50/EC50.
Series [2] is described as follows: Cytotoxicity against dog MDCK cells assessed as reduction in cell viability incubated for 48 hrs by MTT assay. It is filed as cell-based, Canis lupus familiaris. Summed up: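 Uninfected MDCK cells were seeded overnight, then exposed to increasing compound concentrations or 0.1% DMSO blank for 48 h. Viability was read by MTT; CC50 is the concentration killing 50% of cells.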

Series [3] is described as follows: Inhibition of recombinant Influenza A virus (A/USA:Huston/AA/1945 H1N1)) N-terminal His6-tagged PA endonuclease using 6FAM-TGGCAATATCAGCTCCACA-MGBN DNA probe as substrate by TR-FRET assay. In outline: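 Recombinant PA_N cleavage was followed by FRET on a TaqMan-like probe: 5'-FAM, 19 nucleotides, 3'-MGBNFQ quencher, excitation 492 nm. Cleavage frees FAM fluorescence. Percentage inhibition was plotted against log compound concentration; mean ± SD of eleven independent experiments.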

Series [4] relates to Influenza A virus. Put plainly: Antiviral activity against Influenza A virus (A/WSN/1933(H1N1)) infected in dog MDCK cells assessed as reduction in virus-induced cytopathic effect incubated for 48 hrs by MTT assay. It is filed as functional, organism-based. In outline: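 MDCK cells (DMEM, 10% FBS, 37 °C, 5% CO2) were seeded overnight and infected with 100 TCID50 (MOI 3.5×10^-3) of A/WSN/33 for 1 h. Compounds were added at increasing concentrations and cells were cultured about 48 h in FBS-free medium with 0.6 µg/mL TPCK-trypsin. Read-out was MTT, formazan dissolved in DMSO, A570, with CPE checked by microscopy. Triplicates; EC50 is the concentration giving 50% cell protection.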
On the technique in general: Damage to the host cells serves as the signal in cytopathic effect assays.

Series [5] is described as follows: (§1) Binding affinity to recombinant Influenza A virus (A/USA:Huston/AA/1945 H1N1)) N-terminal His6-tagged PA endonuclease assessed as dissociation constant by SPR analysis. Summed up: (§2)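 For SPR, compounds were printed in 5 repeats on a photo-cross-linker chip. The surface was primed with HBS-EP (10 mM HEPES pH 7.0, 150 mM NaCl, 3 mM EDTA, 0.005% P20), then with running buffer (PBS, 5% DMSO). PA_N at 10, 20, 40, 80 and 160 nM in running buffer was injected 600 s at 0.5 µL/s, followed by 360 s dissociation.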
In general terms: Surface plasmon resonance follows binding to a sensor surface in real time, without labels.

Series [6] has as its system Influenza A virus. The description is as §1. In outline: as §2

Broadly, the CC50 is the concentration giving 50% cytotoxicity. Broadly, the pEC50 is the negative decadic logarithm of the EC50, by convention in mol/L. Broadly, the pKd is the negative decadic logarithm of the Kd, by convention in mol/L.

pEC50, pKd: −log10 of the molar value.

Take `O=C(CCc1ccc(O)c(O)c1)NCCc1ccc(O)c(O)c1`: the selectivity ratio in series [1] is > 64.8. Further, in series [2], the CC50 at 48 h is > 200 µM. The values for the pEC50 in series [3] and in series [4] were 6.07 and 5.31, respectively.

As for `O=C(NCCc1ccc(O)c(O)c1)c1cc(O)c(O)c(O)c1`, the pEC50 in series [4] was < 4.52.

For `O=C(CCc1ccc(O)c(O)c1)N1CCc2cc(O)c(O)cc2C1`, the selectivity ratio in series [1] amounted to 10.6. In addition, the CC50 at 48 h in series [2] was 197 µM. For the same compound, the pEC50 in series [4] was 4.73.

Regarding `Oc1ccc(CCNC(=S)Cc2ccc(O)c(O)c2)cc1O`, the selectivity ratio in series [1] is > 45.7. The CC50 at 48 h in series [2] was > 200 µM. Further, the values for the pEC50 in series [3] and in series [4] were 5.89 and 5.15, respectively.

For the compound `O=C(c1ccc(O)c(O)c1)N1CCc2cc(O)c(O)cc2C1`, the selectivity ratio in series [1] was 43. The CC50 at 48 h in series [2] is 133 µM. The pEC50 in series [3] is 6.24; in series [4], 5.51.

On to `O=C(Cc1ccc(O)c(O)c1)N1CCc2cc(O)c(O)cc2C1`, for which the selectivity ratio in series [1] turned out to be 58.5. In addition, in series [5], the pKd is 7.03. Further, the Activity result in series [6] is “Dose-dependent effect”. Moreover, the CC50 at 48 h in series [2] was determined as 151 µM. In addition, the pEC50 is 6.31 in series [3] and 5.59 in series [4].

Take `O=C(NCCc1ccc(O)c(O)c1)c1cccc(O)c1O`: the pEC50 in series [4] was < 4.52.

Regarding `O=C(O[C@@H]1Cc2c(O)cc(O)cc2O[C@@H]1c1cc(O)c(O)c(O)c1)c1cc(O)c(O)c(O)c1` [EPIGALOCATECHIN GALLATE], the selectivity ratio in series [1] was > 6.9. In series [5], the negative-log Kd (pKd) is 6.02. The CC50 at 48 h in series [2] was > 200 µM. The pEC50 is 5.19 in series [3] and 4.54 in series [4].

In the case of `O=C(Cc1ccc(O)c(O)c1)NCCc1ccc(O)c(O)c1`, in series [1], the selectivity ratio is > 81.3. The pKd in series [5] was 7.58. Moreover, in series [6], the Activity result is “Dose-dependent effect”. The CC50 at 48 h in series [2] was > 200 µM. Further, the pEC50 was 6.51 in series [3] and 5.61 in series [4].

With `O=C(Cc1ccc(O)c(O)c1)OCCc1ccc(O)c(O)c1` [BLAPSIN A], the pEC50 in series [4] is < 4.52.

Regarding `O=C(NCCc1ccc(O)c(O)c1)c1cccc(O)c1`, in series [1], the selectivity ratio was > 15.3. The CC50 at 48 h in series [2] was > 200 µM. In addition, the pEC50 in series [4] was 4.88.

As to `O=C1c2cc(=O)ccn2N([C@@H]2c3ccccc3SCc3c2ccc(F)c3F)[C@@H]2COCCN12`, in series [5], the pKd is 9.68.

As to `O=C(NCCc1ccc(O)c(O)c1)c1ccc(O)cc1`, the selectivity ratio in series [1] was > 25.2. For the same compound, the CC50 at 48 h in series [2] is > 200 µM. For the same compound, the pEC50 in series [4] was 4.90.

Consider `O=C(NCCc1ccc(O)c(O)c1)c1ccccc1O`, for which, in series [4], the pEC50 is < 4.52.

For `CCC(CC)[C@H](NC(C)=O)[C@@H]1[C@H](O)[C@@H](C(=O)O)C[C@H]1NC(=N)N` [PERAMIVIR ANHYDROUS], the selectivity ratio in series [1] was > 38. The CC50 at 48 h in series [2] is > 200 µM. Also, the pEC50 in series [4] was 5.28.

In the case of `O=C(NCCc1ccc(O)c(O)c1)c1ccc(O)c(O)c1`, the selectivity ratio in series [1] was found to be 15. Further, the CC50 at 48 h in series [2] came out at 154 µM. In addition, the pEC50 in series [4] was 4.99.
